Laboratory results reported in PubChem BioAssay AID504383 (The Scripps Research Institute Molecular Screening Center, 2011).
The campaign covered roughly 2,500 compounds. About 1,200 (48%) were called active. So high a share suggests a set chosen from earlier hits. The list shows a part of the results. Values without a mark were called inactive.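 The calls were made as follows: active = mean activation above the low control average plus 3 SD, as set in the primary screen (cut at about 12% in these data); inactive = the rest.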

What follows are compounds tested against Troponin I, cardiac muscle (Homo sapiens) + Troponin T, cardiac muscle (Homo sapiens) + Troponin C, slow skeletal and cardiac muscles (Homo sapiens) (UniProt P19429+P45379+P63316) (assay: calcium sensitizers of cardiac thin filaments – biochemical, IANBD-TnC fluorescence, triplicate, confirmation (AID 504383;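 also: 0% = DMSO at 0.472 mM calcium and 100% = DMSO at 2.9 mM calcium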)). Conditions: IANBD-labeled cardiac RTF, Ca2+ sensitivity fluorescence; at 7.2 µM; active compounds read high; scaled from EC20 to saturating calcium; tested at EC20 calcium, 0.472 mM.
In short: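 material = labelled regulated thin filaments | probe or stimulus = Ca2+ 0.472 mM, EC20 level | dosing = single nominal compound dose of 7.2 µM | schedule = 15 min at 25 °C | signal = fluorescence intensity of labelled filaments | evaluation = fluorescence gain scaled between EC20 and EC100 calcium controls | benchmarks = low control EC20 calcium, high control EC100 calcium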

| Compound | activation |
| --- | --- |
| Cc1c(C(=O)NCc2ccc3c(c2)cc(C)n3C)cccc1[N+](=O)[O-] | 8.1% |
| COc1cccc(CNC(=O)CCC(=O)N2CC(C)Oc3ccccc32)c1OC (centres undefined) | 4.26% |
| N#Cc1ccccc1OCC(=O)OCC(=O)c1ccc2c(c1)NC(=O)CO2 | 21.9% (active) |
| Cc1nn(-c2ccccc2)c(N2CCCC2)c1/C=C1\N=C(c2ccc(OC(C)C)cc2)OC1=O | 9.02% |
| O=c1oc2c(O)cccc2cc1-c1nc2ccccc2[nH]1 | 8.93% |
| N=c1n(Cc2ccccc2)c2ccccc2n1CC(O)c1ccco1 (centres undefined) | 29.1% (active) |
| Cc1cccc2cc3c(N)c(C(=O)N4CCCc5ccccc54)sc3nc12 | 6.58% |
| COc1cccc2c1C(=O)c1c(O)c3c(c(O)c1C2=O)CC(O)(C(C)=NNC(=O)c1ccc(Cl)c(Cl)c1)CC3OC1CC(N)C(O)C(C)O1 (centres undefined) | 5.43% |
| O=C(NCCOc1ccccc1Cl)C(=O)Nc1ccccc1 | 11.1% |
| O=C(c1ccccc1C(=O)N1CCN(c2ccccc2)CC1)N1CCN(c2ccccc2)CC1 | 0.49% |
| CCOC(=O)CNc1ccc2c(c1)OCO2 | 15.4% (active) |
| COc1ccc(CCC(=O)N2CCc3ccccc32)cc1 | 6.5% |
| COC(=O)c1ccc(S(=O)(=O)N(CCO)Cc2ccccc2)n1C | 6.61% |
| CC(C)CC[n+]1ccccc1/C=C/c1ccc(N(C)C)cc1 | 7% |
| COc1ccccc1CNC(=O)COC(=O)c1cccc(S(=O)(=O)N2CCOCC2)c1 | 6.73% |
| CCN1/C(=C/c2ccc3cc(C)ccc3[n+]2CC)Sc2cc(C)ccc21 | 2.46% |
| COc1cc(C(=O)Oc2ccccc2/C=N/NC(=O)c2ccc(Cl)cc2)cc(OC)c1OC | 61.8% (active) |
| O=C1CCN2C=Nc3cccc4ccc1c2c34 | 13.7% (active) |
| Cc1ccc(C(=O)N(C)CC(=O)Nc2cccc(F)c2)cc1S(=O)(=O)N1CCCCC1 | 6.56% |
| CC(=O)N1C(=O)C(=C2C=C(C)OC(C)=C2)c2ccccc21 | 62.7% (active) |

| Compound | activation |
| --- | --- |
| Clc1cccc(C[n+]2cc(-c3ccccc3)n3c2CCC3)c1 | 4.21% |
| Cc1ncc(CO)c2cc(-c3nnc(Nc4ccc5c(c4)OCO5)s3)c(=O)oc12 | 70% (active) |
| CCOc1ccc(-c2nnc(NC(=O)CCCOc3cccc(C)c3)o2)cc1 | 7.1% |
| COc1ccc(CC(=O)N(C)Cc2cccc(F)c2)cc1S(=O)(=O)N1CCOCC1 | 12.3% (active) |
| Cc1ccc(/C=C2/NC(=O)N(Cc3ccccc3F)C2=O)s1 | 7.33% |
| CCOC(=O)c1c(C#N)c(SCC(=O)Nc2ccc(OC)cc2)nc2c1CN(CC)CC2 | 78.6% (active) |
| C=CCNc1nnc(SCC(=O)N2CCC(C(N)=O)CC2)s1 | 15.8% (active) |
| COc1ccc(/C=C/c2nc3sc4c(c3c(=O)o2)CCC4)cc1 | 292% (active) |
| CCOC(=O)c1sc(N)c(C#N)c1COC(=O)CNC(=O)c1ccccc1 | 8.8% |
| CSc1nc2c(c(=O)[nH]c(=O)n2C)n1CCCc1ccccc1 | 3.83% |
| C[C@@H]1CC=C[C@H]2[C@H]1C(=O)N(Cc1ccccc1)[C@H]2c1ccc(-c2cc3ccccc3s2)cc1F | 3.06% |
| CC1(C)CC(=O)c2sc(NC(=O)Cc3cccs3)nc2C1 | 4.44% |
| CCCN(CCC)S(=O)(=O)c1ccc(C(=O)OCCN2C(=O)c3cccc4c(N5CCOCC5)ccc(c34)C2=O)cc1 | 16.2% (active) |
| S=C(NC1CC1)NC1CCCc2ccccc21 (centres undefined) | 7.09% |
| CC(=O)OCC[N+](C)(C)C | 54.7% (active) |
| Cc1ccc(NC(=O)CN(C)c2ccc(S(=O)(=O)N3CCCC3)cn2)cc1 | 94.3% (active) |
| CN1/C(=C\C=C2\N=C(c3ccc(F)cc3)OC2=O)C(C)(C)c2ccccc21 | 13.9% (active) |
| COc1ccc(NC(C)=O)cc1NC(=O)C1CCCN1C(=O)c1cccs1 (centres undefined) | 6.06% |
| CN(CC(=O)NCc1ccc(Cl)cc1)S(=O)(=O)c1cccc2cccnc12 | 12.1% (active) |
| Cc1oc(-c2ccccc2Cl)nc1CSc1nc2c(c(=O)[nH]1)CCC2 | 6.98% |

| Compound | activation |
| --- | --- |
| COc1ccc(C2=NN(C(=O)CSc3ncccn3)C(c3ccc(C)cc3)C2)cc1 (centres undefined) | 505% (active) |
| COc1ccc(S(=O)(=O)N(CC(C)C)C2CCS(=O)(=O)C2)cc1OC (centres undefined) | 17.1% (active) |
| CCC(Oc1cc(Cl)ccc1Cl)C(=O)NNC(=O)CCC(=O)O (centres undefined) | 12.2% (active) |
| COc1ccc(CCNC(=O)c2ccccc2OCc2c(C)noc2C)cc1 | 7.09% |
| O=C(Nc1nccs1)C1CCN(S(=O)(=O)c2ccccc2)CC1 | 1030% (active) |
| CCCNC(=O)Cn1c(=O)/c(=C\c2ccc(-c3ccc([N+](=O)[O-])cc3)o2)s/c1=C\C(=O)C(C)(C)C | 28.6% (active) |
| CCn1nnnc1SCC(=O)N1CCCc2ccccc21 | 10.8% |
| Brc1ccc2[nH]c3nc(SCCN4CCOCC4)nnc3c2c1 | 6.16% |
| CN(C)S(=O)(=O)c1ccc(C(=O)Oc2cc(=O)[nH]c3ccccc23)cc1 | 10.2% |
| C[C@H](CO)NC(=O)[C@@H]1C[C@H]1[C@@H](NP(=O)(c1ccccc1)c1ccccc1)c1ccccc1 | 1.68% |
| CN(C)CCNC(=O)c1c(CSc2ccc(Cl)cc2)noc1C(=O)NCc1ccccc1 | 13.1% (active) |
| O=C(Nc1ccc2c(c1)OCO2)c1ccc2c(c1)OCO2 | 16.1% (active) |
| CCN(C(=O)CSc1nnc(COc2ccccc2F)n1N)c1c(N)n(Cc2ccccc2)c(=O)[nH]c1=O | 1020% (active) |
| Cc1ccc(C2NC(=O)c3c(sc4c3CCN(C)C4)N2)o1 (centres undefined) | 12.6% (active) |
| COc1ccc(N2C(N)=NC(N)=NC2(C)C)cc1 | 1.33% |
| CCCS(=O)(=O)N1CCC(C(=O)NCCCN2CCC(Cc3ccccc3)CC2)CC1 | 6.98% |
| COc1ccc(/C=C2\Oc3cc(OCC(=O)N4CCC(C(=O)O)CC4)ccc3C2=O)c(OC)c1 | 249% (active) |
| COc1ccc(C(Nc2ccc(S(=O)(=O)NCC3CCCO3)cc2)C(=O)NC(C)(C)C)cc1OC (centres undefined) | 9.44% |
| COc1cc(N2CCCC2)c(OC)cc1/C=C1/NC(=S)NC1=O | 113% (active) |
